Laboratory results from PubChem BioAssay.
Active and inactive are the calls of the source.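 How the source made its calls, unless noted: active means viability at or under a set limit in both replicates, limit being median viability minus 3 SD (cut at about 48% in these data, passing the limit was not always enough); inconclusive means at or under the limit in just one replicate; inactive means at or above the limit in both replicates.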

Assays:
[1] = reduced viability of SK-BR-3 breast cancer cells – cell-based, 24 h, human, pilot screen (AID 572;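 active means viability at or below 10% of carrier control in both of two separate runs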;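 further: compound exposure lasted between 18 and 24 h rather than exactly 24 h; 100% = carrier-treated control wells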); settings: SK-BR-3 viability, CellTiter-Glo luminescence, at 10 µM, stronger effect = lower value
[2] = HUVEC growth inhibition – cell-based, human, primary screen (AID 575;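 active means viability at or below 30% in both replicate assays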;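 further: 100% = median of untreated cell wells with 0.1% DMSO on each plate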); settings: HUVEC proliferation, CellTiter-Glo luminescence, 72 h; at 10 µM; stronger effect = lower value
Outline: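 Test system: primary human umbilical vein endothelial cells; medium: endothelial basal medium with 2% FBS plus growth supplements; dosing: 10 µM compound only; times: 72 h treatment at 37 °C; signal: CTG luminescence; read-out: % viability relative to median vehicle-well signal on each plate; control set: vehicle and MePR control wells; plate: 384-well, collagen-coated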

[3] = H69AR cell proliferation blockers – human, duplicate replicates, primary screen (AID 580); settings: H69AR lung tumor cells viability, ATP luminescence, 72 h; at 10 µM; stronger effect = lower value;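 further: 100% = mean luminescence of untreated wells and 0% = no signal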
[4] = MRP1 drug-resistance reversers in H69AR cells – cell-based, doxorubicin co-treatment, pilot screen (AID 601;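 active means viability loss from added drug above about 55%, and viability with drug at most 40%, in both replicates, limit read from the data, passing the limit was not always enough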); settings: CellTiter-Glo, 72 h, at 10 µM; for differential viability (reversal): stronger effect = higher value
[5] = yeast transport mutant growth inhibition pilot in 384-well plates, post-Golgi transport modulator project (AID 636; in the data active means inhibition above about 31%); settings: absorbance 615 nm, about 18 h, stronger effect = higher value
[6] = growth suppression of yeast trafficking mutant, preliminary HTS, modulators of trafficking downstream of Golgi apparatus project, 1536-format plate, OD 615 nm (AID 637; in the data active means inhibition above about 30%); settings: yeast transport mutant growth, absorbance 615 nm, 18 h; stronger effect = higher value
[7] = H69AR cells + 2 uM doxorubicin, measured here: viability with 2 uM doxorubicin, stronger effect = lower value
[8] = H69AR cells, compound alone cytotoxicity

Compound | viability [1] | viability [2] | viability [3] | differential viability (reversal) ([4]; H69AR cells + 2 uM doxorubicin) | viability [4, 7] [%] | viability [4, 8] [%] | inhibition [5] | inhibition [6]
COC(=O)Nc1sc2c(c1C(N)=O)CCCCCC2 | 89% (inactive) | 105% (inactive) | 99.5% (inactive) | 19.3% (inactive) | 80.2 | 99.5 | -1.82% (inactive) | 5.25% (inactive)
Cc1ccc(C)c(N(CC(=O)NC2CCCC2)C(=O)CCCC(=O)Nc2ccccn2)c1 | 99% (inactive) | 81.6% (inactive) | 102% (inactive) | 13.7% (inactive) | 87.8 | 102 | -1.82% (inactive) | -2.95% (inactive)
CCCCNC(=O)NS(=O)(=O)c1ccc(C)cc1 | 97% (inactive) | 76.7% (inactive) | 95.3% (inactive) | -5.94% (inactive) | 101 | 95.3 | -1.04% (inactive) | -2.5% (inactive)
CC(C)Oc1cc2oc(=O)c3c(c2cc1Cl)CCC3 | 66% (inactive) | 99% (inactive) | 98.2% (inactive) | 19.7% (inactive) | 78.6 | 98.2 | -7.4% (inactive) | 0.97% (inactive)
C1CCN=C(Nc2nc3c(s2)CCCC3)CC1 | 104% (inactive) | 109% (inactive) | 89.4% (inactive) | 7.56% (inactive) | 81.9 | 89.4 | -5.6% (inactive) | -1.45% (inactive)
CC(C)c1ccc(CNc2ccc(N3CCOCC3)cc2)cc1 | 74% (inactive) | 81.7% (inactive) | 88.4% (inactive) | 0.93% (inactive) | 87.5 | 88.4 | -6.89% (inactive) | -5.82% (inactive)
CN(C)CCCC1(c2ccc(F)cc2)OCc2cc(C#N)ccc21 (centres undefined) | 79% (inactive) | 73.3% (inactive) | 103% (inactive) | 17.6% (inactive) | 85.7 | 103 | -1.56% (inactive) | -2.5% (inactive)
O=C(c1csc2ccccc12)n1cccn1 | 117% (inactive) | 89.7% (inactive) | 93% (inactive) | 6.73% (inactive) | 86.3 | 93 | -12.3% (inactive) | -1.29% (inactive)
O=C(Nc1ccc(NC(=O)c2ccco2)nc1)c1cccnc1 | 102% (inactive) | 121% (inactive) | 88.7% (inactive) | -1.89% (inactive) | 90.6 | 88.7 | -7.4% (inactive) | 0.65% (inactive)
O=C(CSc1nc2ccccc2c(=O)n1Cc1ccco1)NCc1ccccc1 | 72% (inactive) | 82.6% (inactive) | 89.4% (inactive) | 3.12% (inactive) | 86.3 | 89.4 | -8.63% (inactive) | 0.73% (inactive)
O=C(COC(=O)CCOc1ccccc1)Nc1ccc(Cl)cn1 | 75% (inactive) | 102% (inactive) | 91% (inactive) | -17% (inactive) | 108 | 91 | -2.74% (inactive) | -4.36% (inactive)
O=C(Nc1ccccc1Cl)c1c(F)c(F)c(F)c(F)c1F | 106% (inactive) | 106% (inactive) | 90.2% (inactive) | -7.56% (inactive) | 97.8 | 90.2 | 3.15% (inactive) | 7.09% (inactive)
Cc1oc(-c2ccc(Cl)cc2)cc1-c1nn2c(-c3ccoc3C)nnc2s1 | 86% (inactive) | 75.3% (inactive) | 83.7% (inactive) | -12% (inactive) | 95.7 | 83.7 | 18.9% (inactive) | 3.06% (inactive)
C/C=C(\C)c1nnc(NC(=O)OCC)s1 | 94% (inactive) | 117% (inactive) | 96.4% (inactive) | 6.96% (inactive) | 89.4 | 96.4 | -2.84% (inactive) | -0.91% (inactive)
COc1ccc(/C=N/n2c(SC)nnc2-c2ccccc2)cc1C | 116% (inactive) | 75.5% (inactive) | 20.7% (active) | -58.1% (inactive) | 78.8 | 20.7 | 0.93% (inactive) | 9.27% (inactive)
CCOC(=O)Nc1ccc(NS(=O)(=O)c2ccc(C)cc2)cc1 | 72% (inactive) | 86.6% (inactive) | 83.7% (inactive) | -12.3% (inactive) | 96.1 | 83.7 | 1.92% (inactive) | -7.42% (inactive)
O=C(NC1CCCC1)C(NS(=O)(=O)c1cccc2nsnc12)c1ccccc1 (centres undefined) | 116% (inactive) | 103% (inactive) | 79% (inactive) | -2.47% (inactive) | 81.5 | 79 | -8.08% (inactive) | 8.18% (inactive)
CC(=O)Oc1ccc(C(c2ccc(OC(C)=O)cc2)c2ccccn2)cc1 | 91% (inactive) | 79% (inactive) | 94.9% (inactive) | -0.25% (inactive) | 95.2 | 94.9 | -0.52% (inactive) | 0.83% (inactive)
